# Source: PubChem
# Shown are actives, neighbours in structure and some others; about 2.1% of the full set was active somewhere.
# Cardiac RTF inh – cardiac RTF calcium desensitization | inhibition, % at 7.15 µM | P19429+P45379 | 340,000 tested, 0.12% active | IANBD-labeled cardiac RTF, Ca2+ fluorescence | AID 493244;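 active = inhibition above the mean inhibition of all tested compounds plus 3 SD, cut at about 17% in these data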;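 note: assay run at fixed EC70 calcium of 1.6 mM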
# ARNT-TACC3 inh – disrupts binding between human ARNT and TACC3; Q9Y6A5; AlphaScreen His-ARNT PAS-B/GST-TACC3 binding, luminescence; TACC3 fragment carries E629A point mutation; inhibition, % at 9.99 µM; 390,000 tested, 0.66% active;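 active = mean inhibition of replicates at least 50% and at least half of replicates each reaching 50%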;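 note: 0% = complete ARNT plus TACC3 wells and 100% = ARNT alone without TACC3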
# UCH37 DUB inh – blocks the human deubiquitinase UCH37; Q9Y5K5; purified proteasome/UCH37, Ub-AMC cleavage fluorescence; inhibition, % (concentration not given with the values); 330,000 tested, 0.33% active; AID 588478;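 active = mean inhibition over replicate wells above about 20%, limit read from the data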;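 note: 0% = compound-free wells with enzyme and 100% = wells lacking proteasome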
# Target sequence (Q9Y5K5 whole entry, looked up): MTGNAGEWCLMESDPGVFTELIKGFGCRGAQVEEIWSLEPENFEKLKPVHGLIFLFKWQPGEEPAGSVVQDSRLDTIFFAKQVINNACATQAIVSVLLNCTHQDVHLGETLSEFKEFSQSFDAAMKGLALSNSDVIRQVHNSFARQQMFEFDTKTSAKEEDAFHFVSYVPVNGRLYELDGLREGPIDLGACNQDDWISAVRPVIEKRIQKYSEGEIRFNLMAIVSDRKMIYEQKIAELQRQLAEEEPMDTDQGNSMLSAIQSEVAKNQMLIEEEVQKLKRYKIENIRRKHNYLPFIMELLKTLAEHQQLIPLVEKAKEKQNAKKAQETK
#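 System: Proteasome-associated human UCH37 deubiquitinase; Input: 0.15 nM proteasome in added enzyme buffer; Also added: Ub-AMC substrate from 1 µM stock; Incubation: 30 min compound-proteasome preincubation then 25 min substrate reaction, room temperature; Detection: fluorescence, ex 355 nm, em 460 nm; Read-out: % inhibition of Ub-AMC cleavage fluorescence; Benchmarks: no-proteasome and no-compound wells.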
# RTF Ca sens act – cardiac RTF calcium sensitization; 340,000 tested, 0.24% active; P19429+P45379; IANBD-labeled TnC RTF fluorescence at EC20 calcium; 0% EC20 calcium, 100% full calcium; activation, % at 7.2 µM;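 active = activation above the mean over all tested compounds plus 3 SD, cut at about 30% in these data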;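 note: rise in fluorescence read as greater calcium sensitivity of cardiac thin filaments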
# SUMO Mot1 rescue – blocks SUMOylation pathway, rescuing yeast Mot1-301 growth; S. cerevisiae Mot1-301 growth rescue, ATP luminescence, 38.5C; percent above DMSO median, 100 means doubled; growth rescue, % at 18.8 µM; 320,000 tested, 1% active;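 active = every valid replicate shows activation above 250% relative to neutral control wells; inactive = the rest, any valid replicate at or below 250%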;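 note: OY570 slx delta 5 strain wells were the positive control but not used for scaling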
# Efflux pump inh – inhibitors of Candida antifungal efflux pumps expressed in yeast; inhibition, % at 10 µM; S. cerevisiae Candida pump triplex, Nile Red efflux; 330,000 tested, 0.44% active;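 active = plate passing quality check with inhibition over a set limit, or well fluorescence over plate mean plus 4 SD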;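 note: Nile Red retained in pooled yeast measured as flow cytometry median fluorescence; 0% = buffer negative control and 100% = Enniatin B positive control; higher means more Nile Red kept so more efflux inhibition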
# Mot1 SUMO dose – inhibits SUMO pathway, affecting Mot1-301 yeast growth. shares compounds with SUMO Mot1 rescue. S. cerevisiae Mot1-301 galactose growth, ATP luminescence, 24 h; -100 = growth of slx-deleted rescue strain. growth activity, percent, % at 42 µM. 2,300 tested, under 10 active. AID 493004;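 active = Signal drops as the depositor expects, and the fitted half-maximal dose is no more than ten times the top valid tested dose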;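 note: more negative values mean stronger growth rescue toward the control strain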
# Starred values were filed as active, the others as inactive; i = inactive; x = not tested or not shown; + = active, no number.
SMILES,Cardiac RTF inh,ARNT-TACC3 inh,UCH37 DUB inh,RTF Ca sens act,SUMO Mot1 rescue,Efflux pump inh,Mot1 SUMO dose
COc1cccc(-c2coc3c(C)c4oc(=O)c(CC(=O)O)c(C)c4cc23)c1,1,14,-8,-7,-9,0,x
COc1ccc(C(=O)NN=Cc2ccc3cccc(OCc4ccccc4)c3n2)cc1,x,x,-231,x,x,x,x
CSc1nnc2c3cc(C)ccc3n(Cc3ccccc3)c2n1,-2,x,3,6,910*,0,0
N#C/C(=C\c1ccc(O)c(O)c1)C(=O)Nc1ccccc1,2,1,6,3,369*,0,-1
O=C(CNC(=O)c1ccco1)OCC(=O)c1cccc2ccccc12,-6,21,8,8,434*,0,0
CC(=NNc1nc(-c2ccccc2)cs1)c1cccs1,x,x,1,x,x,x,x
O=C(O)c1cc(Cl)c(Cl)cc1C(=O)Nc1cccc2cccnc12,-7,20,8,11,-5,0,x
NC(=O)NC(=O)COC(=O)/C=C/c1cccs1,0,4,4,-1,405*,0,0
Cc1ccc(NS(=O)(=O)c2csc(C(N)=O)c2)cc1C,-6,2,0,0,369*,0,-1
COc1cccc(-c2ocnc2C(=O)Nc2ccc3c(c2)CCC3)c1,-10,-2,-8,3,430*,1,0
CCc1ccc(C(=O)NN=C(C)c2ccncc2)s1,x,x,5,x,x,x,x
Cc1c(C)c2c(c(C)c1O)CCC(C)(C(=O)O)O2 (centres undefined),8,-5,3,3,548*,0,0
CCc1ccc2[nH]c(=O)c(C(c3nnnn3Cc3ccccc3)N3CCOCC3)cc2c1 (centres undefined),-11,0,-15,-1,478*,0,0
CC(Oc1ccccc1)C(=O)Nc1nc(-c2ccncc2)cs1 (centres undefined),-4,x,1,-2,-17,0,x
Oc1c(C(Nc2nc3ccccc3s2)c2ccco2)ccc2cccnc12 (centres undefined),1,14,-2,-4,-2,0,x
COc1ccc(Cn2nnnc2CN2CCN(c3ccc(OC)cc3)CC2)cc1,0,-2,1,-4,885*,1,1
CC(=O)N1N=C(c2ccc(C(C)(C)C)cc2)OC1(C)C,7,-5,3,0,536*,0,0
NC(=O)CC(NC(=S)NCc1ccccc1)C(=O)O (centres undefined),8,11,4,-6,583*,0,0
CCOc1ccc(NS(=O)(=O)c2ccc(C(=O)NCc3cccnc3)cc2)cc1,-8,2,-1,-8,449*,0,1
O=C(O)CCc1ccc(-c2ccccc2)n1NC(=O)c1cccs1,-1,2,2,-5,670*,0,1
O=C(NN=Cc1cc([N+](=O)[O-])ccc1O)C1CC1,x,x,12,x,x,x,x
COc1cc(C2c3c(oc4ccccc4c3=O)C(=O)N2Cc2ccco2)ccc1O (centres undefined),-9,-2,0,3,336,0,x
O=C1NCCCC1C(=O)NN=Cc1ccccc1 (centres undefined),x,x,4,x,x,x,x
COc1cc(C=NNC(N)=O)ccc1OCC(=O)Nc1ccc(C)c(C)c1,x,x,1,x,x,x,x
S=c1[nH]nc(-c2ccco2)n1N=Cc1ccc(Cl)c(Cl)c1,x,x,0,x,x,x,x
SMILES,Cardiac RTF inh,ARNT-TACC3 inh,UCH37 DUB inh,RTF Ca sens act,SUMO Mot1 rescue,Efflux pump inh,Mot1 SUMO dose
CCOC(=O)COc1ccc2c(c1)C(=O)CC1(CCN(C(C)=O)CC1)O2,-6,-1,i,0,-8,0,x
CC(C)(C)c1ccccc1NC(=O)c1ccc(-n2cncn2)c([N+](=O)[O-])c1,-3,-20,5,-2,11,0,x
CCN1C(=O)N(C)[C@@H](c2ccccc2)C(C(=O)OC)=C1C,-44,-3,x,-2,948*,0,1
O=C(O)CC(NC(=O)CC(c1ccccc1)c1ccccc1)c1cccc([N+](=O)[O-])c1 (centres undefined),-4,-4,0,-2,5,0,x
CN(C)CCN(Cc1ccc(Cl)cc1)c1ccccn1,7,-3,x,-5,558*,0,-1
CCn1c(SCC(=O)Nc2ccc(OCc3ccccc3)cc2)nnc1-c1ccco1,7,4,0,0,837*,0,1
COc1ccc2cc(C(=O)Nc3ccc(Cl)cc3)sc(=O)c2c1OC,7,-4,-8,6,752*,0,0
CCOc1cc(C(N)=O)cc(Cl)c1OCc1ccccc1,1,-5,7,-1,442*,0,0
CN1c2ccccc2-c2nc3ccccc3n2C1c1ccncc1 (centres undefined),-2,x,x,1,635*,0,0
CON=C(Cn1ncc(N2CCCC2)c(Cl)c1=O)c1ccc(Cl)cc1,x,x,8,x,x,x,x
O=C(O)c1cc(-c2ccc(C=NN3C(=O)C4C5C=CC(C6CC56)C4C3=O)o2)ccc1Cl (centres undefined),x,x,8,x,x,x,x
O=C(NCc1ccccc1)Nc1cccn(Cc2ccc(F)cc2)c1=O,0,-5,-6,-5,-10,0,x
C/C(=N\N=C(/N)SC1CC(=O)N(c2cccc(Cl)c2)C1=O)c1cccs1 (centres undefined),-2,7,x,6,374*,0,-1
COc1ccccc1NC(=S)N(Cc1ccccc1)Cc1cccs1,-9,-2,2,3,+,0,0
Clc1ccc(CSc2nnc(CN3CCOCC3)n2-c2ccccc2)cc1Cl,-7,3,-3,13,588*,0,0
Cc1cc(S(=O)(=O)N2CCCC(N3CCOCC3)C2)c(C)cc1Cl (centres undefined),-9,2,1,14,421*,0,0
CCn1cnc2sc(-c3ccccc3)cc2c1=O,-12,-8,-1,2,412*,0,-1
CCOc1ccc(N2CC(C(=O)NCCC3=CCCCC3)CC2=O)cc1 (centres undefined),1,-2,4,-1,-4,0,x
CC(C)CN(C(=O)COC(=O)c1ccc2c(c1)OCCO2)c1c(N)n(Cc2ccccc2)c(=O)[nH]c1=O,-11,3,0,2,7,0,x
COc1cc(C(=O)NN=C(C)Cc2ccccc2)cc(OC)c1OC,x,x,2,x,x,x,x
Cc1cc(C)cc(C(=O)N2CCC3(CC2)NCCc2[nH]cnc23)c1,-12,-13,1,0,396*,0,0
COc1cccc(C=Nn2c(COc3ccccc3)n[nH]c2=S)c1OC,x,x,3,x,x,x,x
COc1ccc(S(=O)(=O)NCCc2cn3nc(C)c(C)nc3n2)cc1C,-8,-6,-271,1,-5,0,x
